According to ChEMBL document CHEMBL1828601, “Small molecule peptidomimetic inhibitors of importin α/β mediated nuclear transport” (Bioorg Med Chem, 2010):
Activity calls are given as the source filed them. How the calls were made is not given here.

What was measured:
[1] = Inhibition of importin-beta binding to immobilized GST-IBB domain of importin alpha at 50 uM by surface plasmon resonance assay
FGM [2] = test: Inhibition of importin alpha/beta-mediated nuclear transportation of Alexa555-BSA-NLS in human FGM cell nucleus at 500 uM after 30 mins by fluorescence microscopy; type: cell-based
FGM [3] = test: Selectivity ratio of IC50 for importin alpha/beta-mediated nuclear transportation of Alexa555-BSA-NLS to IC50 for importin alpha/beta-mediated nuclear transportation of Alexa555-GST-M9 in human FGM cell nucleus; type: cell-based
[4] = Inhibition of importin-beta binding to immobilized GST-FG domain of Nup153 at 50 uM by surface plasmon resonance assay
[5] = Inhibition of importin alpha/beta-mediated nuclear transportation of Alexa555-BSA-NLS in human FGM cell nucleus after 30 mins by fluorescence microscopy; type: cell-based
[6] = Inhibition of importin-beta binding to immobilized GST-RanQLGTP at 50 uM by surface plasmon resonance assay
FGM [7] = test: Inhibition of importin alpha/beta-mediated nuclear transportation of Alexa555-GST-M9 in human FGM cell nucleus at 500 uM after 30 mins by fluorescence microscopy; type: cell-based
How it was run: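 Transportin-dependent import measured the same way in permeabilized FGM cells, with 0.5 μM Alexa555-GST-M9 cargo in place of BSA-NLS. Conditions: 3 mg/ml HeLa cytosol, ATP-regenerating system, 0.2 mM GTP, 1% DMSO, 30 min at 30°C. Positive control was 1 mg/ml WGA. Nuclear cargo fluorescence quantified per nucleus by automated imaging.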

| SMILES | inhibition (FGM [2]) | inhibition (FGM [7]) | also measured |
| --- | --- | --- | --- |
| CC[C@H](C)[C@H](N)C(=O)Nc1ccc(C(=O)N[C@@H](CCc2ccccc2)C(=O)O)cc1OCc1ccccc1 | Active |  | Kd [1]: 42 nM; Ratio IC50 (FGM [3]): > 15; Kd [4]: 16 nM; IC50 [5]: 106000 nM; Kd [6]: 61 nM |
| COc1ccc(C[C@H](N)C(=O)Nc2ccc(C(=O)N[C@@H](CCc3ccccc3)C(=O)O)cc2OCc2ccc(Cl)cc2)cc1 | inactive | inactive |  |
| CC(C)C[C@H](N)C(=O)N1C[C@@H](C(=O)NCCCCN)[C@H](C(=O)NCCc2ccc3ccccc3c2)C1 | inactive | inactive |  |
| N[C@@H](Cc1cnc[nH]1)C(=O)N1C[C@@H](C(=O)NCCc2c[nH]cn2)[C@H](C(=O)NCCc2c[nH]c3ccccc23)C1 | inactive | inactive |  |
| NCCCCNC(=O)[C@@H]1CN(C(=O)[C@@H](N)Cc2ccc(Cl)cc2)C[C@H]1C(=O)NCCc1ccc2ccccc2c1 | inactive | inactive |  |
| NCCCCNC(=O)[C@@H]1CN(C(=O)[C@@H](N)Cc2ccc(O)cc2)C[C@H]1C(=O)NCCc1ccc2ccccc2c1 | inactive | inactive |  |
| CC(C)[C@H](N)C(=O)N1C[C@@H](C(=O)NCCCCN)[C@H](C(=O)NCCc2ccc3ccccc3c2)C1 | inactive | inactive |  |
| N[C@@H](Cc1ccc(Cl)cc1)C(=O)Nc1ccc(C(=O)N[C@@H](CCc2ccccc2)C(=O)O)cc1OCc1ccc(Cl)cc1 | inactive | inactive |  |
| CC[C@H](C)[C@H](NC(=O)c1ccc(NC(=O)CN)c(OCc2c[nH]cn2)c1)C(=O)O | inactive | inactive |  |
| C[C@@H](O)[C@H](N)C(=O)N1C[C@@H](C(=O)NCCc2c[nH]cn2)[C@H](C(=O)NCCc2c[nH]c3ccccc23)C1 | inactive | inactive |  |
| N[C@@H](Cc1ccccc1)C(=O)N1C[C@@H](C(=O)NCCc2c[nH]cn2)[C@H](C(=O)NCCc2c[nH]c3ccccc23)C1 | Active | Active |  |
| NC(=O)C[C@H](N)C(=O)Nc1ccc(C(=O)N[C@@H](CCc2ccccc2)C(=O)O)cc1OCc1ccc(Cl)cc1 | Active | Active |  |
| N[C@@H](Cc1c[nH]cn1)C(=O)Nc1ccc(C(=O)N[C@@H](CCc2ccccc2)C(=O)O)cc1OCc1ccc(Cl)cc1 | inactive | inactive |  |
| N[C@@H](Cc1ccc(O)cc1)C(=O)N1C[C@@H](C(=O)NCCc2c[nH]cn2)[C@H](C(=O)NCCc2c[nH]c3ccccc23)C1 | Active | Active |  |
| N[C@@H](CO)C(=O)N1C[C@@H](C(=O)NCCc2c[nH]cn2)[C@H](C(=O)NCCc2c[nH]c3ccccc23)C1 | inactive | inactive |  |
| NCCCCNC(=O)[C@@H]1CN(C(=O)[C@@H](N)CCc2ccc(O)cc2)C[C@H]1C(=O)NCCc1ccc2ccccc2c1 | inactive | inactive |  |
| NCCCC[C@H](N)C(=O)N1C[C@@H](C(=O)NCCc2c[nH]cn2)[C@H](C(=O)NCCc2c[nH]c3ccccc23)C1 | inactive | inactive |  |
| N[C@@H](CC(=O)O)C(=O)N1C[C@@H](C(=O)NCCc2c[nH]cn2)[C@H](C(=O)NCCc2c[nH]c3ccccc23)C1 | inactive | inactive |  |

| SMILES | inhibition (FGM [2]) | inhibition (FGM [7]) | also measured |
| --- | --- | --- | --- |
| CSCC[C@H](N)C(=O)N1C[C@@H](C(=O)NCCCCN)[C@H](C(=O)NCCc2ccc3ccccc3c2)C1 | inactive | inactive |  |
| COc1ccc(C[C@H](N)C(=O)N2C[C@@H](C(=O)NCCCCN)[C@H](C(=O)NCCc3ccc4ccccc4c3)C2)cc1 | inactive | inactive |  |
| N[C@@H](Cc1ccc2ccccc2c1)C(=O)Nc1ccc(C(=O)N[C@@H](CCc2ccccc2)C(=O)O)cc1OCc1ccc(Cl)cc1 | inactive | inactive |  |
| NCC(=O)Nc1ccc(C(=O)N[C@@H](CCc2ccccc2)C(=O)O)cc1OCc1ccc(Cl)cc1 | inactive | inactive |  |
| CC[C@H](C)[C@H](NC(=O)c1ccc(NC(=O)[C@@H](N)CC(C)C)c(OCc2c[nH]cn2)c1)C(=O)O | inactive | inactive |  |
| NCCCCNC(=O)[C@@H]1CN(C(=O)[C@@H](N)Cc2c[nH]c3ccccc23)C[C@H]1C(=O)NCCc1ccc2ccccc2c1 | Active | Active |  |
| CC[C@H](C)[C@H](NC(=O)c1ccc(NC(=O)[C@@H](N)C(C)C)c(OCc2c[nH]cn2)c1)C(=O)O | inactive | inactive |  |
| N[C@@H](Cc1c[nH]c2ccccc12)C(=O)Nc1ccc(C(=O)N[C@@H](CCc2ccccc2)C(=O)O)cc1OCc1ccc(Cl)cc1 | Active | Active |  |
| N[C@@H](CCc1ccccc1)C(=O)Nc1ccc(C(=O)N[C@@H](CCc2ccccc2)C(=O)O)cc1OCc1ccc(Cl)cc1 | Active | Active |  |
| N[C@@H](Cc1ccc(O)cc1)C(=O)Nc1ccc(C(=O)N[C@@H](CCc2ccccc2)C(=O)O)cc1OCc1ccc(Cl)cc1 | Active | Active |  |
| CC[C@H](C)[C@H](NC(=O)c1ccc(NC(=O)[C@@H](N)CC(N)=O)c(OCc2c[nH]cn2)c1)C(=O)O | inactive | inactive |  |
| COc1ccc(C[C@H](N)C(=O)N2C[C@@H](C(=O)NCCc3c[nH]cn3)[C@H](C(=O)NCCc3c[nH]c4ccccc34)C2)cc1 | Active | Active |  |
| C[C@H](N)C(=O)N1C[C@@H](C(=O)NCCCCN)[C@H](C(=O)NCCc2ccc3ccccc3c2)C1 | inactive | inactive |  |
| CC[C@@H](C)[C@H](NC(=O)c1ccc(NC(=O)[C@@H](N)CCCCN)c(OCc2c[nH]cn2)c1)C(=O)O | inactive | inactive |  |
| CC[C@H](C)[C@H](N)C(=O)N1C[C@@H](C(=O)NCCCCN)[C@H](C(=O)NCCc2ccc3ccccc3c2)C1 | inactive | inactive |  |
| NCCCCNC(=O)[C@@H]1CN(C(=O)[C@@H](N)CCc2ccccc2)C[C@H]1C(=O)NCCc1ccc2ccccc2c1 | inactive | inactive |  |
| NCCCCNC(=O)[C@@H]1CN(C(=O)[C@@H](N)CCCCN)C[C@H]1C(=O)NCCc1ccc2ccccc2c1 | inactive | inactive |  |
| CC[C@@H](C)[C@H](NC(=O)c1ccc(NC(=O)[C@@H](N)[C@@H](C)O)c(OCc2c[nH]cn2)c1)C(=O)O | inactive | inactive |  |
